Converted amounts (≈) assume the structure as drawn. The source made the active and inactive calls. The calls are words filed in the database; no cut-off is given here. Non-standard residues stand in square brackets, D forms with d. Residues, ends and D or L forms follow the SMILES beside them. *: point of attachment. Pro(4R-Me) = C[C@H]1CN[C@H](C(=O)O)C1; Oleoyl = CCCCCCCC/C=C\CCCCCCCC(=O)*; hSer = N[C@@H](CCO)C(=O)O; Alaol = C[C@@H](CO)N*
Assays:
Aspergillus fumigatus [1] = test: Antifungal activity against Aspergillus fumigatus ATCC 46645 at 8 ug/ml after 24 hrs by resazurin test; format: functional, organism-based
Summary of the method: (§1)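 Tested with and without sublethal caspofungin (0.015 μg/mL for A. fumigatus, 0.03 μg/mL for C. albicans) at 37 °C for 24 h. Resazurin 0.002% added 3–4 h before reading; fluorescence read at ex 570/em 615 nm. C. albicans was grown overnight in SDB, set to OD600 0.25 in RPMI-modified medium (pH 7.1) and diluted 1:10. Run in triplicate.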

Candida albicans [2] = test: Antifungal activity against Candida albicans MY1055 at 8 ug/ml after 24 hrs by resazurin test; format: functional, organism-based; summary of the method: as §1
Nakaseomyces glabratus [3] = test: Antifungal activity against Candida glabrata MY992 at 8 ug/ml after 24 hrs by resazurin test; format: functional, organism-based
Candida albicans [4] = test: Antifungal activity against Candida albicans MY1055 after 24 hrs by resazurin test in presence of caspofungin; format: functional; details: MY1055, 24 h; summary of the method: as §1
Aspergillus fumigatus [5] = test: Antifungal activity against Aspergillus fumigatus ATCC 46645 after 24 hrs by resazurin test in presence of caspofungin; format: functional; details: ATCC 46645, 24 h; summary of the method: as §1
Candida albicans [6] = test: Potentiation of caspofungin-induced antifungal activity against Candida albicans MY1055 at 1 ug/ml after 24 hrs by checkerboard method; format: functional, organism-based
Summary of the method: (§2)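 Checkerboard of double dilutions: caspofungin at final 0.24–0.00018 μg/mL (columns) crossed with test compound at final 8–0.015 μg/mL (rows) in the central 80 wells of one plate. Caspofungin dose–response curves gave IC50 values at each compound level.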

Aspergillus fumigatus [7] = test: Potentiation of caspofungin-induced antifungal activity against Aspergillus fumigatus ATCC 46645 at 2 ug/ml after 24 hrs by checkerboard method relative to control; format: functional; summary of the method: as §2
Candida albicans [8] = test: Antifungal activity against Candida albicans MY1055 after 24 hrs by 2-fold serial dilution method; format: functional; details: MY1055, 24 h
Summary of the method: (§3)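 Cells were inoculated at 10^5 CFU/mL into 2-fold serial compound dilutions in growth medium and incubated at 37 °C. The MIC was recorded after 24 h as the lowest concentration inhibiting visible growth. Where given, the MIC80 is 80% inhibition, reported as prominent inhibition.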

Candida albicans [9] = test: Antifungal activity against Candida albicans MY1055 after 24 hrs by 2-fold serial dilution method in presence of 50% mouse serum; format: functional; details: MY1055, 24 h
Candida tropicalis = test: Antifungal activity against Candida tropicalis ATCC 750 after 24 hrs by 2-fold serial dilution method; format: functional; details: ATCC 750, 24 h; summary of the method: as §3
Nakaseomyces glabratus [10] = test: Antifungal activity against Candida glabrata ATCC 90030 after 24 hrs by 2-fold serial dilution method; format: functional; details: ATCC 90030, 24 h; summary of the method: as §3
Clavispora lusitaniae = test: Antifungal activity against Clavispora lusitaniae ATCC 34449 after 24 hrs by 2-fold serial dilution method; format: functional; details: ATCC 34449, 24 h; summary of the method: as §3
Pichia kudriavzevii = test: Antifungal activity against Candida krusei ATCC 6258 after 24 hrs by 2-fold serial dilution method; format: functional; details: ATCC 6258, 24 h; summary of the method: as §3
Candida parapsilosis = test: Antifungal activity against Candida parapsilosis ATCC 22019 after 24 hrs by 2-fold serial dilution method; format: functional; details: ATCC 22019, 24 h; summary of the method: as §3
Aspergillus fumigatus [11] = test: Antifungal activity against Aspergillus fumigatus MF5668 after 48 hrs by 2-fold serial dilution method; format: functional; details: MF5668, 48 h
Summary of the method: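 Broth microdilution MIC test: the inoculum was 10^5 CFU/mL, with a 2-fold serial dilution of compound in growth medium at 37 °C. The MIC was read after 48 h incubation as the lowest concentration inhibiting visible growth. Where given, the MIC80 is 80% inhibition, reported as prominent inhibition.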

Aspergillus fumigatus [12] = test: Antifungal activity against Aspergillus fumigatus ATCC 46645 assessed as growth inhibition after 24 hrs by checkerboard method; format: functional, organism-based; details: ATCC 46645, 24 h; summary of the method: as §2

Compound	Activity (Aspergillus fumigatus [1])	Activity (Candida albicans [2])	Activity (Nakaseomyces glabratus [3])	MIC (Candida albicans [4]) [µg/mL]	MIC (Aspergillus fumigatus [5]) [µg/mL]	Activity (Candida albicans [6])	fold change (FC) (Aspergillus fumigatus [7])	MIC (Candida albicans [8]) [µg/mL]	MIC (Candida albicans [9]) [µg/mL]	MIC (Candida tropicalis) [µg/mL]	MIC (Nakaseomyces glabratus [10]) [µg/mL]	MIC (Clavispora lusitaniae) [µg/mL]	MIC (Pichia kudriavzevii) [µg/mL]	MIC (Candida parapsilosis) [µg/mL]	MIC (Aspergillus fumigatus [11]) [µg/mL]	MIC80 (Aspergillus fumigatus [11]) [µg/mL]	IC50 (Aspergillus fumigatus [12]) [nM]
CCCCCCCCCCCC(=O)N[C@@H](CCC(N)=O)C(=O)N[C@@H]1C(=O)NCCC(=O)N[C@H](Cc2c[nH]c3ccccc23)C(=O)N[C@@H](CO)C(=O)N[C@H](Cc2ccccc2)C(=O)O[C@@H]1C	inactive	inactive	inactive	2	4	Active	5.3	–	–	–	–	–	–	–	–	–	–
CCCCCCCC/C=C\CCCCCCCC(=O)N[C@H](C(=O)N1C[C@H](C)C[C@H]1C(=O)N[C@H](C(=O)N[C@@H](CCOC(C)=O)C(=O)N[C@@H](C)C=O)C(C)C)[C@@H](C)O (Oleoyl-T[Pro(4R-Me)]V[hSer](Ac)A-aldehyde)	–	–	–	–	–	–	–	2 (≈ 2.53 µM)	> 32	0.5 (≈ 0.631 µM)	2 (≈ 2.53 µM)	2 (≈ 2.53 µM)	4 (≈ 5.05 µM)	2 (≈ 2.53 µM)	> 32	8 (≈ 10.1 µM)	–
CCCCCCCC/C=C\CCCCCCCC(=O)N[C@H](C(=O)N1C[C@H](C)C[C@H]1C(=O)N[C@H](C(=O)N[C@@H](CCO)C(=O)N[C@@H](C)CO)C(C)C)[C@@H](C)O (Oleoyl-T[Pro(4R-Me)]V[hSer]-Alaol)	–	–	–	–	–	–	–	> 32	–	> 32	> 32	> 32	> 32	> 32	–	–	–
CCCCCCCC/C=C\CCCCCCCC(=O)N[C@H](C(=O)N1C[C@H](C)C[C@H]1C(=O)N[C@H](C(=O)N[C@@H](CCO)C(=O)N[C@@H](C)C=O)C(C)C)[C@@H](C)O (Oleoyl-T[Pro(4R-Me)]V[hSer]A-aldehyde)	–	–	–	–	–	–	–	2 (≈ 2.67 µM)	> 32	0.5 (≈ 0.667 µM)	2 (≈ 2.67 µM)	2 (≈ 2.67 µM)	2 (≈ 2.67 µM)	2 (≈ 2.67 µM)	> 32	8 (≈ 10.7 µM)	–
CC[C@H](C)C[C@H](C)CCCCCCCCC(=O)N[C@H]1C[C@@H](O)[C@@H](NCCN)NC(=O)[C@@H]2[C@@H](O)CCN2C(=O)[C@H]([C@H](O)CCN)NC(=O)[C@H]([C@H](O)[C@@H](O)c2ccc(O)cc2)NC(=O)[C@@H]2C[C@@H](O)CN2C(=O)[C@H]([C@@H](C)O)NC1=O [CASPOFUNGIN]	–	–	–	–	–	–	–	–	–	–	–	–	–	–	–	–	33

Source: ChEMBL document CHEMBL3576779, “Cyclic colisporifungin and linear cavinafungins, antifungal lipopeptides isolated from Colispora cavincola” (J Nat Prod, 2015)
